Tests used:
[1] = Selectivity ratio of Ki for sigma 2 receptor in rat liver membranes to Ki for sigma 1 receptor in guinea pig liver homogenates; format: cell membranes; conditions: Membrane
[2] = molecular target: Sigma non-opioid intracellular receptor 1 (Cavia porcellus, UniProt Q60492); assay: Displacement of (+)-[3H]pentazocine from sigma 1 receptor in guinea pig liver homogenates after 1 hr by liquid scintillation counting; format: tissue-based
Summary of the method: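 Microsomal membranes (17,000 g then 100,000 g pellets) from guinea pig liver, 25 µg/well, with 10 nM (+)-[3H]pentazocine and serial competitor concentrations for 1 h at 30°C. Filtered on 0.5% PEI-treated GF/B filters; bound label counted by liquid scintillation. Nonlinear regression, single-site fit; Ki by Cheng-Prusoff.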

[3] = Displacement of [3H]-ditolyl guanidine from sigma 2 receptor in rat liver membranes after 1 hr by liquid scintillation counting; format: cell membranes, Membrane
HT-29 = assay: Cytotoxicity against human HT-29 cells; format: functional, cell-based
MDA-MB-231 = assay: Cytotoxicity against human MDA-MB-231 cells; format: functional, cell-based
A549 = assay: Cytotoxicity against human A549 cells; format: functional, cell-based
MCF-10A = assay: Cytotoxicity against human MCF10A cells; format: functional, cell-based
MCF7 = assay: Cytotoxicity against human MCF7 cells; format: functional, cell-based
HCT-15 = assay: Cytotoxicity against human HCT15 cells; format: functional, cell-based
NCI-H460 = assay: Cytotoxicity against human NCI-H460 cells; format: functional, cell-based
DU-145 = assay: Cytotoxicity against human DU145 cells; format: functional, cell-based
[4] = Cytotoxicity against human H1299 cells; format: functional, cell-based; conditions: NCI-H1299
SK-OV-3 = assay: Cytotoxicity against human SKOV3 cells; format: functional, cell-based
SF-268 = assay: Cytotoxicity against human SF268 cells; format: functional, cell-based

Chain of Sigma non-opioid intracellular receptor 1 (Q60492 whole entry): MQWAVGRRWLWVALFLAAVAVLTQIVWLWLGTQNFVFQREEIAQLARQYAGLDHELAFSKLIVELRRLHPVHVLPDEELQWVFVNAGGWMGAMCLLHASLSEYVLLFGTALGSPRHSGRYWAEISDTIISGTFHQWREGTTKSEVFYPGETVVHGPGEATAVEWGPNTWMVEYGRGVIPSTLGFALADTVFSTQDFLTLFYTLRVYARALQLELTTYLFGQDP

| Compound | Ratio Ki [1] | Ki ([2]; read-out: Ki) [µM] | Ki ([3]; read-out: Ki) [µM] | Ki [2] | Ki [3] | IC50 (HT-29) [µM] | IC50 (MDA-MB-231) [µM] | IC50 (A549) [µM] | IC50 (MCF-10A) [µM] | IC50 (MCF7) [µM] | IC50 (HCT-15) [µM] | IC50 (NCI-H460) [µM] | IC50 (DU-145) [µM] | IC50 [4] [µM] | IC50 (SK-OV-3) [µM] | IC50 (SF-268) [µM] |
| --- | --- | --- | --- | --- | --- | --- | --- | --- | --- | --- | --- | --- | --- | --- | --- | --- |
| CCCCN(CCCC)C(=O)CCc1ccc(F)cc1 | 3.94 | 32.1 | 126 | – | – | – | – | – | – | – | – | – | – | – | – | – |
| CCCNCCc1ccc([N+](=O)[O-])cc1 | 23.8 | 2.25 | 53.6 | – | – | – | – | – | – | – | – | – | – | – | – | – |
| CCCCN(CCCC)CCCc1ccc(F)cc1 | 38.7 | 0.0177 | 0.685 | – | – | > 100 | > 100 | > 100 | > 100 | > 100 | > 100 | > 100 | > 100 | > 100 | 56.2 | > 100 |
| CCCCCCCCN(CCCCCCCC)CCCc1ccc(F)cc1 | 2.49 | 0.665 | 1.65 | – | – | – | – | – | – | – | – | – | – | – | – | – |
| CCCCN(CCCC)CCCc1ccc([N+](=O)[O-])cc1 | 1350 | 0.0003 | 0.404 | – | – | > 100 | 57.1 | > 100 | > 100 | 22.4 | > 100 | 40.5 | 32.7 | > 100 | 27.9 | > 100 |
| CCCN(CCCc1ccc([N+](=O)[O-])cc1)CCc1ccc(N)cc1 | 13.9 | 0.006 | 0.0836 | – | – | > 100 | > 100 | > 100 | > 100 | 88.1 | > 100 | > 100 | > 100 | > 100 | > 100 | > 100 |

More lines, main results first:

| Ratio Ki [1] | Ki ([2]; read-out: Ki) [µM] | Ki ([3]; read-out: Ki) [µM] | Ki [2] | Ki [3] | Compound | IC50 (HT-29) [µM] | IC50 (MDA-MB-231) [µM] | IC50 (A549) [µM] | IC50 (MCF-10A) [µM] | IC50 (MCF7) [µM] | IC50 (HCT-15) [µM] | IC50 (NCI-H460) [µM] | IC50 (DU-145) [µM] | IC50 [4] [µM] | IC50 (SK-OV-3) [µM] | IC50 (SF-268) [µM] |
| --- | --- | --- | --- | --- | --- | --- | --- | --- | --- | --- | --- | --- | --- | --- | --- | --- |
| 0.178 | 7.24 | 1.29 | – | – | CCCN(CCCc1ccc(F)cc1)CCc1ccc(N=[N+]=[N-])c(I)c1 | 36.4 | 21.6 | > 100 | 88.6 | 16.8 | 54.1 | 40.3 | 13.1 | 90.8 | > 100 | 38.8 |
| 0.339 | – | 133 | – | – | CCCN(CCCc1ccc(F)cc1)Cc1ccc(N)c(I)c1 | – | – | – | – | – | – | – | – | – | – | – |
| 13.1 | 0.164 | 2.15 | – | – | CCCN(CCCc1ccc(F)cc1)Cc1ccc(N)cc1 | > 100 | > 100 | > 100 | > 100 | > 100 | > 100 | > 100 | > 100 | > 100 | > 100 | > 100 |
| 2.53 | 0.091 | 0.23 | – | – | CCCNCCCc1ccc(F)cc1 | – | – | – | – | – | – | – | – | – | – | – |
| > 571 | 89 | – | – | – | CCCN(CCCc1ccc(F)cc1)Cc1ccc(N=[N+]=[N-])c(I)c1 | – | – | – | – | – | – | – | – | – | – | – |
| – | – | 236 | Not Active | – | CCCN(Cc1cccc([N+](=O)[O-])c1)C(=O)CCc1ccc(F)cc1 | – | – | – | – | – | – | – | – | – | – | – |
| – | 53.6 | – | – | Not Active | CCCCCCCCN(CCCCCCCC)C(=O)CCc1ccc(F)cc1 | – | – | – | – | – | – | – | – | – | – | – |
| 0.046 | 2.59 | 0.12 | – | – | CCCN(CCCc1ccc(F)cc1)CCc1ccc(N)cc1 | > 100 | 68.1 | > 100 | > 100 | 41.3 | > 100 | 44.8 | > 100 | > 100 | 20.2 | > 100 |

Source: ChEMBL document CHEMBL1165976, “Synthesis and characterization of N,N-dialkyl and N-alkyl-N-aralkyl fenpropimorph-derived compounds as high affinity ligands for sigma receptors” (Bioorg Med Chem, 2010)
